Calls of active or inactive are those of the source.
How the values were obtained:
[1] = tested on: Rattus norvegicus; test: Reduction in cocaine cue reactivity in Sprague-Dawley rat assessed as decrease in active lever presses at 1 mg/kg, ip administered as single dose 15 mins prior to self administration of cocaine; type: functional, organism-based
How it was run: (§1)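 Catheterized male Sprague–Dawley rats self-administered cocaine (0.75 mg/kg/infusion iv, each paired with light/pump cue) in 14 daily 180 min sessions, reaching FR5 stability. After 24 h they received saline (1 mL/kg ip) or compound (1 mg/kg ip) 15 min before a cue reactivity test.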

[2] = molecular target: T1, 5-hydroxytryptamine receptor 2C (Homo sapiens) (UniProt P28335); test: Positive allosteric modulation of human 5-HT2CR expressed in CHO cells assessed as 5-HT-induced intracellular calcium release at 1 nM preincubated for 15 mins followed by 5-HT addition by calcium-4 dye based FLIPR assay (reference value: 100%); type: functional, cell-based
T1 sequence (whole entry): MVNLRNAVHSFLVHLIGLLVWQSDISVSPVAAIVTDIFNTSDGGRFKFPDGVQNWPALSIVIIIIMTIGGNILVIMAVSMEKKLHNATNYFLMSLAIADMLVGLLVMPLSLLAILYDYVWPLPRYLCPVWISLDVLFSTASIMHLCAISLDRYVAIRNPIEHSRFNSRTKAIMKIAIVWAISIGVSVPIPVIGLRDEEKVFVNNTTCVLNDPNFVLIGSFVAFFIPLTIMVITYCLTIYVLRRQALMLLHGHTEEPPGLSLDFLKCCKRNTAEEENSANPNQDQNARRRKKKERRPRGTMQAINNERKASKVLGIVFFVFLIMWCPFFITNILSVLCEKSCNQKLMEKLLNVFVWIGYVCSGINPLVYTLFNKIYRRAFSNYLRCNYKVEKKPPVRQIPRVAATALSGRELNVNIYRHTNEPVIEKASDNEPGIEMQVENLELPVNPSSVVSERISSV
How it was run: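 CHO cells stably expressing human unedited INI 5-HT2CR were plated, serum-starved 3 h, then loaded with Calcium 4 dye plus 2.5 mM probenecid (60 min 37 °C, then 15 min RT). Compound (1 nM) was added; the read after this addition gave intrinsic agonism. 5-HT (10 pM–10 μM) followed 15 min later. FLIPR-TETRA: 10 s baseline, 1 s reads for 120 s after compound and 360 s after 5-HT. Emax came from 4-parameter fits, ≥3 biological replicates in triplicate.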

[3] = molecular target: T1, 5-hydroxytryptamine receptor 2C (Homo sapiens); test: Positive allosteric modulation of human 5-HT2CR expressed in CHO cells assessed as increase in 5-HT-induced intracellular calcium release at 0.000001 to 1 uM preincubated for 15 mins followed by 5-HT addition by calcium-4 dye based FLIPR assay; type: functional, cell-based
How it was run: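 CHO cells stably expressing human unedited (INI) 5-HT2CR, passages 6–16, grown at 37 °C in medium with 5% FBS and hygromycin. Plated cells were serum-starved 3 h, then loaded 60 min at 37 °C plus 15 min at room temperature with Calcium 4 dye and 2.5 mM probenecid in HBSS pH 7.4. Compound (1 pM, 1 nM, 1 μM) was added 15 min before 5-HT (10 pM–10 μM), and fluorescence peak height was read.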

[4] = molecular target: 5-hydroxytryptamine receptor 1A (Homo sapiens) (UniProt P08908); test: Displacement of [3H]-8-OH-DPAT from recombinant human 5-HT1AR expressed in CHO cell membranes at 10 uM after 90 mins by scintillation counting method relative to control
[5] = molecular target: T1, 5-hydroxytryptamine receptor 2C (Homo sapiens); test: Displacement of [3H]-mesulergine from recombinant human 5-HT2CR expressed in Flp-IN HEK cell membranes at 10 uM after 90 mins by scintillation counting method relative to control
How it was run: (§2)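 Single-concentration screen at 10 μM test compound, each target labelled with the radioligand given in the line. The read-out is mean % inhibition of specific radioligand binding (n = 4). Targets above 50% inhibition went on to full competition isotherms, and Ki came from best-fit IC50 by the Cheng–Prusoff equation.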

[6] = molecular target: Sodium-dependent dopamine transporter (Homo sapiens) (UniProt Q01959); test: Displacement of [3H]-WIN35428 from recombinant human DAT expressed in HEK cell membranes at 10 uM after 90 mins by scintillation counting method relative to control; how it was run: as §2
[7] = molecular target: Sodium-dependent serotonin transporter (Homo sapiens) (UniProt P31645); test: Displacement of [3H]-citalopram from recombinant human SERT expressed in HEK cell membranes at 10 uM after 90 mins by scintillation counting method relative to control
[8] = molecular target: Alpha-2B adrenergic receptor (Homo sapiens) (UniProt P18089); test: Displacement of [3H]-rauwolscine from recombinant human alpha-2B adrenergic receptor expressed in HEKT cell membranes at 10 uM after 90 mins by scintillation counting method relative to control; how it was run: as §2
[9] = Terminal half life in Sprague-Dawley rat at 10 mg/kg, po administered as single dose; type: ADME, organism-based; conditions: in vivo
[10] = Clearance in Sprague-Dawley rat at 5 mg/kg, iv administered as single dose; type: ADME, organism-based; conditions: in vivo
[11] = Volume of distribution at steady state in Sprague-Dawley rat at 5 mg/kg, iv administered as single dose; type: ADME, organism-based; conditions: in vivo
[12] = Cmax in Sprague-Dawley rat at 10 mg/kg, po administered as single dose; type: ADME, organism-based; parameters: dose 10 mg/kg, route oral; conditions: in vivo
[13] = tested on: Rattus norvegicus; test: Increase in WAY163909-induced suppression of spontaneous locomotor activity in Sprague-Dawley rat assessed as reduction in total ambulation at 5 mg/kg, ip administered as single dose measured for 30 mins; type: functional, organism-based
How it was run: (§3)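 Rats (n = 9–10/group) received SB242084 (1 mg/kg ip) or vehicle (8% 2-hydroxypropyl-β-cyclodextrin) 15 min before ip WAY163909 (1 mg/kg) plus compound (5 mg/kg). They were placed in monitors immediately; ambulations and vertical activity were totalled over 30 min. Analysis: ANOVA with Bonferroni comparisons.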

[14] = tested on: Rattus norvegicus; test: Increase in WAY163909-induced suppression of spontaneous locomotor activity in Sprague-Dawley rat assessed as reduction in total ambulation at 5 mg/kg, ip cotreated with WAY163909 at 15 mins post 5-HT2C antagonist SB242084 treatment measured for 30 mins; type: functional, organism-based; how it was run: as §3
[15] = tested on: Rattus norvegicus; test: Drug discrimination in WAY163909-trained Sprague-Dawley rat assessed as increase in WAY163909-appropriate lever responding at 0.5 mg/kg, ip treated 15 mins prior to test relative to control; type: functional
How it was run: (§4)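 Water-restricted male Sprague–Dawley rats were trained to discriminate WAY163909 (0.75 mg/kg ip, 15 min pretreatment) from saline under FR20, to a criterion of ≥80% correct for 10 sessions. Test doses were given ip 15 min before test: compound alone (0.125–1.0 mg/kg) or compound 0.5 mg/kg plus WAY163909 0.5 mg/kg. Read-out was % drug-lever responding; only rats completing FR20 within 15 min were counted.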

[16] = tested on: Rattus norvegicus; test: Drug discrimination in WAY163909-trained Sprague-Dawley rat assessed as increase in WAY163909-appropriate lever responding at 0.5 mg/kg, ip co-treated with WAY163909 15 mins prior to test relative to control; type: functional; how it was run: as §4
[17] = tested on: Rattus norvegicus; test: Effect on inactive lever presses in Sprague-Dawley rat at 1 mg/kg, ip administered as single dose 15 mins prior to self administration of cocaine; type: organism-based; conditions: in vivo, 0.25 h; how it was run: as §1

5-hydroxytryptamine receptor 1A (Homo sapiens), sequence (P08908 whole entry): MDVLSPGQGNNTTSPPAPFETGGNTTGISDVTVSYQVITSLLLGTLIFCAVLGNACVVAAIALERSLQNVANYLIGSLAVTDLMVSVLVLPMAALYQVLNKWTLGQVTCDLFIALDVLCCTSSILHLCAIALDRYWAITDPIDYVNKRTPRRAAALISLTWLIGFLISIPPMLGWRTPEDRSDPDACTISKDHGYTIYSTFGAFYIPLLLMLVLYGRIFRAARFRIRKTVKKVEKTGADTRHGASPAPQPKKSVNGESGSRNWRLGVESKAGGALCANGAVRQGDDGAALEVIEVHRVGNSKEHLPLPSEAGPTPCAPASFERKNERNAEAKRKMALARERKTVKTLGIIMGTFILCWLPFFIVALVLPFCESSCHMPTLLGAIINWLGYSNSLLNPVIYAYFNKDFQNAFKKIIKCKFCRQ
Alpha-2B adrenergic receptor (Homo sapiens), sequence (P18089 whole entry): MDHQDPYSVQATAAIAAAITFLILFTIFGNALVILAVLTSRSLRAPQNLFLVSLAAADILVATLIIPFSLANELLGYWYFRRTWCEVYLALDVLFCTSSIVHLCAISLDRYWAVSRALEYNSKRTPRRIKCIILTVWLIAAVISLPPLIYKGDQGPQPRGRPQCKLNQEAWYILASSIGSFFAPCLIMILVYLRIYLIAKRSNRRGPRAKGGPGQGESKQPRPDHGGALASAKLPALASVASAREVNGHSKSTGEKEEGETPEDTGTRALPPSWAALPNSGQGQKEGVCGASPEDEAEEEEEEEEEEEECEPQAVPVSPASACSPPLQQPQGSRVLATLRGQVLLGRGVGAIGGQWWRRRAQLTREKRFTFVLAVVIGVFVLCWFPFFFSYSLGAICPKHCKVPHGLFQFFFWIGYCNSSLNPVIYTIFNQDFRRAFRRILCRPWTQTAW
Sodium-dependent dopamine transporter (Homo sapiens), sequence (Q01959 whole entry): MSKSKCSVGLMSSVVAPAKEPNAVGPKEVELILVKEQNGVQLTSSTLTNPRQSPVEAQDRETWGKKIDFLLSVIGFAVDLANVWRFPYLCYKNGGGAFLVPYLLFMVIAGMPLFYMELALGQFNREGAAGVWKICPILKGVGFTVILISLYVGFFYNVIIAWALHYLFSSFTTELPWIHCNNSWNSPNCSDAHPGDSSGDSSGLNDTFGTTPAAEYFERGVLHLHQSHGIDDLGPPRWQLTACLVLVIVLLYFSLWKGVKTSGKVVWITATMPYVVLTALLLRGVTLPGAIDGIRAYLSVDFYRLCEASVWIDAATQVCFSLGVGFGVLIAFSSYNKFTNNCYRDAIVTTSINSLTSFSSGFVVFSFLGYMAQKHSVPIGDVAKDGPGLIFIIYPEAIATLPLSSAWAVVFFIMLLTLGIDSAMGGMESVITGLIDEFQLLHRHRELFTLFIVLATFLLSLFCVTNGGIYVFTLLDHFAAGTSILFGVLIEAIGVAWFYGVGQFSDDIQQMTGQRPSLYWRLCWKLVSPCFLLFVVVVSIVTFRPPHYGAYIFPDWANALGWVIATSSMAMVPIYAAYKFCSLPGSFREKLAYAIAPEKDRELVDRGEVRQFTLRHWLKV
Sodium-dependent serotonin transporter (Homo sapiens), sequence (P31645 whole entry, looked up): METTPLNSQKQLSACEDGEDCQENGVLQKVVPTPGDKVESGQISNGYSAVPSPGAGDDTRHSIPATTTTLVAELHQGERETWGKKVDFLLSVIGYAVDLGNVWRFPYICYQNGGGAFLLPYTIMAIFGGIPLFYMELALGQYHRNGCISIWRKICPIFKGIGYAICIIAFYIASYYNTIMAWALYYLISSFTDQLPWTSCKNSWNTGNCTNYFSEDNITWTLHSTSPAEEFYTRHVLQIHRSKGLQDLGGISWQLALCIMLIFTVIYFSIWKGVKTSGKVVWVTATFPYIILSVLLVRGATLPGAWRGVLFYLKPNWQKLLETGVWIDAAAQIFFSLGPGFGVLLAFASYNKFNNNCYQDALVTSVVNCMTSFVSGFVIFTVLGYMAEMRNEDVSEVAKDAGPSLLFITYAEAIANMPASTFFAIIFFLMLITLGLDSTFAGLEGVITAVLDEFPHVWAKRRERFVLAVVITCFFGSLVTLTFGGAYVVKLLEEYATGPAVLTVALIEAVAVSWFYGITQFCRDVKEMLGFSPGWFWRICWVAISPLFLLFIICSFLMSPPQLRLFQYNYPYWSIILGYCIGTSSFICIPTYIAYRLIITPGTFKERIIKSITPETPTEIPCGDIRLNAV

In the case of `CCCCCCCCCCC[C@@H]1CCN[C@H](C(=O)NCC(O)CO)C1` (relative stereo), the Activity [1] was “Active”, the Emax [2] was 123% and the Activity [3] was “Active”. For the same compound, the inhibition [4] was 25.7%, the inhibition [5] was 9.8% and the inhibition [6] was 66.3%. For the same compound, the inhibition [7] was 24.8%, the inhibition [8] was 80.7% and the “beta t1/2” value [9] was 5.82 h. It also gave a CL [10] of 89.5 mL/min/kg, a Vdss [11] of 35.07 L/kg and a Cmax [12] of 68.1 ng/mL. For the same compound, the Activity [13] was “Active”, the Activity [14] was “inactive” and the Activity [15] was 30%. The Activity [16] was 95% and the Activity [17] was “Non-Toxic”.

Reference: ChEMBL document CHEMBL4308830, “Design, Synthesis, and Characterization of 4-Undecylpiperidine-2-carboxamides as Positive Allosteric Modulators of the Serotonin (5-HT) 5-HT2C Receptor” (J Med Chem, 2018)
